Laboratory results published in ChEMBL document CHEMBL1156597, “Structure-activity relationship of kahalalide F synthetic analogues” (J Med Chem, 2008).

Key:
[1] = system: HT-29; assay: Cytotoxicity against human HT29 cells after 48 hrs by SRB assay; type: functional, cell-based; settings: for GI50 / TGI / CC50: Homo sapiens, HT-29, 48 h; for CC50: read-out: LC50 (the source's name)
In short: (§1)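 Cells grown in RPMI 1640 with 10% FBS and penicillin/streptomycin at 37 °C and 5% CO₂, trypsinized, then seeded at 5 × 10³/well. After 18 h drug-free attachment, samples in DMSO/EtOH/PBS (0.5:0.5:99) were added for 48 h continuous exposure. Cells were fixed with cold TCA (1 h, 4 °C) and stained with SRB (10 min). Tris-solubilized stain read at 490 nm. Triplicate wells, mean ± SD; GI₅₀ derived.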

[2] = system: SK-MEL-28; assay: Cytotoxicity against human SK-MEL-28 cells after 48 hrs by SRB assay; type: functional, cell-based; settings: for CC50 / TGI / GI50: Homo sapiens, SK-MEL-28, 48 h; for CC50: read-out: LC50 (the source's name); for GI50: read-out: GI50; in short: as §1
[3] = system: DU-145; assay: Cytotoxicity against human DU145 cells after 48 hrs by SRB assay; type: functional, cell-based; settings: for TGI / GI50 / CC50: Homo sapiens, DU-145, 48 h; for CC50: read-out: LC50 (the source's name); in short: as §1
[4] = system: A549; assay: Cytotoxicity against human A549 cells after 48 hrs by SRB assay; type: functional, cell-based; settings: for LC50 / TGI / GI50: Homo sapiens, A549, 48 h; for GI50: read-out: GI50; in short: as §1
[5] = Cytotoxicity against human IGROV-ET cells after 48 hrs by SRB assay; type: functional; settings: for CC50: read-out: LC50 (the source's name); in short: as §1
[6] = system: PANC-1; assay: Cytotoxicity against human PANC1 cells after 48 hrs by SRB assay; type: functional; settings: PANC-1, 48 h; for CC50: read-out: LC50 (the source's name); in short: as §1
[7] = system: SK-BR-3; assay: Cytotoxicity against human SKBR3 cells after 48 hrs by SRB assay; type: functional; settings: SK-BR-3, 48 h; for GI50: read-out: GI50; for CC50: read-out: LC50 (the source's name); in short: as §1
[8] = system: HeLa; assay: Cytotoxicity against human HeLa cells after 48 hrs by SRB assay; type: functional; settings: for CC50: read-out: LC50 (the source's name); in short: as §1
[9] = system: LoVo; assay: Cytotoxicity against human LoVo cells after 48 hrs by SRB assay; type: functional; settings: for CC50: read-out: LC50 (the source's name)
[10] = Cytotoxicity against human IGROV cells after 48 hrs by SRB assay; type: functional; settings: for CC50: read-out: LC50 (the source's name); in short: as §1
[11] = Cytotoxicity against human HeLa-APL cells after 48 hrs by SRB assay; type: functional; in short: as §1
[12] = system: LoVo; assay: Cytotoxicity against human doxorubicin resistant LoVo cells after 48 hrs by SRB assay; type: functional; settings: for CC50: read-out: LC50 (the source's name); in short: as §1
[13] = system: K562; assay: Cytotoxicity against human K562 cells after 48 hrs by SRB assay; type: functional; settings: K562, 48 h, read-out: LC50 (the source's name); in short: as §1

SMILES | GI50 [1] [nM] | TGI [1] [nM] | CC50 [1] [nM] | CC50 [5] [nM] | GI50 [6] [nM] | TGI [6] [nM] | CC50 [6] [nM] | CC50 [2] [nM] | TGI [3] [nM] | GI50 ([3]; read-out: GI50) [nM] | CC50 [3] [nM] | GI50 [8] [nM] | TGI [8] [nM] | CC50 [8] [nM] | LC50 [4] [nM] | GI50 [9] [nM] | TGI [9] [nM] | CC50 [9] [nM] | CC50 [10] [nM] | LC50 (concentration giving 50% net cell kill) [11] [nM] | further results
C/C=C1\NC(=O)[C@H](Cc2ccccc2)NC(=O)[C@@H](C(C)C)NC(=O)[C@@H]([C@H](C)CC)NC(=O)[C@H](NC(=O)[C@H](NC(=O)[C@H](CCCN)NC(=O)[C@H]2CCCN2C(=O)[C@H](NC(=O)[C@@H](NC(=O)[C@@H](NC(=O)[C@H](NC(C)=O)C(C)C)[C@@H](C)O)C(C)C)C(C)C)[C@H](C)CC)[C@H](C)OC(=O)[C@H](C(C)C)NC1=O | – | – | – | – | – | – | – | – | – | – | – | – | – | – | – | – | – | – | – | – | Activity [1]: 7.11 ×10⁻⁶ M; Activity [2]: 7.11 ×10⁻⁶ M; Activity [3]: 7.11 ×10⁻⁶ M; Activity [4]: 7.11 ×10⁻⁶ M
CC[C@@H](C)[C@@H](NC(=O)[C@H](CCCN)NC(=O)[C@H]1CCCN1C(=O)[C@H](NC(=O)[C@@H](NC(=O)[C@@H](NC(=O)[C@H](NC(=O)CCCC(C)C)C(C)C)[C@@H](C)O)C(C)C)C(C)C)C(=O)N[C@H]1C(=O)N[C@H]([C@H](C)CC)C(=O)N[C@H](C(C)C)C(=O)N[C@@H](Cc2ccccc2)C(=O)N/C(=C\c2ccccc2)C(=O)N[C@@H](C(C)C)C(=O)O[C@H]1C | 5130 | 10100 | 5220 | 629 | 4540 | 4450 | 2140 | 1390 | 1120 | 1390 | 893 | 1500 | 1180 | 936 | 1110 | 836 | 1420 | 1890 | 559 | 704 | TGI [7]: 1150 nM; GI50 [7]: 601 nM; CC50 [7]: 806 nM
CC[C@@H](C)[C@@H](NC(=O)[C@H](CCCN)NC(=O)[C@H]1CCCN1C(=O)[C@H](NC(=O)[C@@H](NC(=O)[C@@H](NC(=O)[C@H](NC(=O)CCCC(C)C)C(C)C)[C@@H](C)O)C(C)C)C(C)C)C(=O)N[C@H]1C(=O)N[C@H]([C@H](C)CC)C(=O)N[C@H](C(C)C)C(=O)N[C@@H](Cc2ccccc2)C(=O)N[C@H]([C@H](C)O)C(=O)N[C@@H](C(C)C)C(=O)O[C@H]1C | 11800 | 10400 | 5370 | 1030 | 4880 | 4580 | 2210 | 2540 | – | – | 1500 | – | – | 1490 | 1150 | 3440 | 4230 | 4420 | 941 | 1200 | TGI [7]: 6690 nM; GI50 [7]: 6150 nM; CC50 [7]: 1880 nM
C/C=C1\NC(=O)[C@H](Cc2ccccc2)NC(=O)[C@@H](C(C)C)NC(=O)[C@@H]([C@H](C)CC)NC(=O)[C@H](NC(=O)[C@H](NC(=O)[C@H](CCCN)NC(=O)[C@H]2CCCN2C(=O)[C@H](NC(=O)[C@@H](NC(=O)[C@@H](NC(=O)[C@H](NC(=O)CC(C)C)C(C)C)[C@@H](C)O)C(C)C)C(C)C)[C@H](C)CC)[C@H](C)OC(=O)[C@H](C(C)C)NC1=O | 2980 | 3060 | 3140 | 708 | – | – | 2880 | 1330 | 1860 | 2070 | 1660 | 2090 | 2090 | 1630 | 1710 | 1630 | 1990 | 2420 | 848 | 1690 | GI50 [12]: 882 nM; TGI [12]: 1390 nM; CC50 [12]: 1880 nM; TGI [2]: 1620 nM; GI50 [2]: 1980 nM; TGI [4]: 1700 nM; GI50 [4]: 1680 nM; CC50 [13]: 3810 nM; GI50 [11]: 2330 nM; TGI [11]: 2000 nM
C/C=C1\NC(=O)[C@H](Cc2ccccc2)NC(=O)[C@@H](C(C)C)NC(=O)[C@@H]([C@H](C)CC)NC(=O)[C@H](NC(=O)[C@H](NC(=O)[C@H](CCCN)NC(=O)[C@H]2CCCN2C(=O)[C@H](NC(=O)[C@@H](NC(=O)[C@@H](NC(=O)[C@H](NC(=O)c2ccc(C)cc2)C(C)C)[C@@H](C)O)C(C)C)C(C)C)[C@H](C)CC)[C@H](C)OC(=O)[C@H](C(C)C)NC1=O | – | – | – | 422 | – | – | – | – | – | – | – | – | – | – | – | – | – | – | 394 | – | GI50 [5]: 421 nM; GI50 ([5]; read-out: GI50): 365 nM; GI50 [10]: 447 nM; GI50 ([10]; read-out: GI50): 479 nM; GI50 [11]: 950 nM; TGI [11]: 898 nM
C/C=C1\NC(=O)[C@H](Cc2ccccc2)NC(=O)[C@@H](C(C)C)NC(=O)[C@@H]([C@H](C)CC)NC(=O)[C@H](NC(=O)[C@H](NC(=O)[C@H](CCCNC(=O)c2cc(F)c(F)c(F)c2F)NC(=O)[C@H]2CCCN2C(=O)[C@H](NC(=O)[C@@H](NC(=O)[C@@H](NC(=O)[C@H](NC(=O)CCCC(C)C)C(C)C)[C@@H](C)O)C(C)C)C(C)C)[C@H](C)CC)[C@H](C)OC(=O)[C@H](C(C)C)NC1=O | 116 | 95.1 | 202 | 441 | 1580 | 1580 | 1580 | 1060 | – | 726 | 831 | 288 | 685 | 861 | 1040 | 84.2 | 93.8 | 104 | 274 | 869 | GI50 [5]: 357 nM; GI50 ([5]; read-out: GI50): 332 nM; CC50 [12]: 87.8 nM; TGI [2]: 1060 nM; GI50 [2]: 984 nM; GI50 [3]: 831 nM; TGI [4]: 1040 nM; GI50 [4]: 1040 nM; CC50 [13]: 172 nM; GI50 [10]: 217 nM; GI50 ([10]; read-out: GI50): 182 nM; GI50 [11]: 493 nM; TGI [11]: 595 nM
C/C=C1\NC(=O)[C@H](Cc2ccccc2)NC(=O)[C@@H](C(C)C)NC(=O)[C@@H]([C@H](C)CC)NC(=O)[C@H](NC(=O)[C@H](NC(=O)[C@H](CCCN)NC(=O)[C@H]2CCCN2C(=O)[C@H](NC(=O)[C@@H](NC(=O)[C@@H](NC(=O)[C@H](NC(=O)CC[C@@H](C)[C@H]2CC[C@H]3[C@@H]4CC[C@@H]5C[C@H](O)CC[C@]5(C)[C@H]4CC[C@]23C)C(C)C)[C@@H](C)O)C(C)C)C(C)C)[C@H](C)CC)[C@H](C)OC(=O)[C@H](C(C)C)NC1=O | – | – | 10300 | 2280 | 4350 | 9720 | 5520 | 3870 | 6000 | 5100 | 3310 | 740 | 5420 | 3130 | 3580 | 14900 | 16900 | 9830 | 2710 | 3580 | TGI [5]: 5580 nM; GI50 ([5]; read-out: GI50): 4400 nM; CC50 [12]: 9860 nM; CC50 [13]: 8320 nM
